Blank lines part the entries; values can stand above or below the molecule they belong to.
Tests used:
[1] = Dissociation constant, pKa by spectrophotometry; type: physicochemical
[2] = Inhibition of beta-hematin formation after 18 hrs; type: functional
In short: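 Modified BHIA: 8 mM hemin in DMSO (0.4 µmol per tube) was mixed with compounds in DMSO or DMSO/MeOH (1:1) at 0–10 molar equivalents to hemin, in triplicate. Acetate buffer held pH 5, and water-only controls were run. Hematin was quantified after serial dilution in 0.1 M NaOH, by absorbance at 405 nm. IC50 was taken as the concentration inhibiting crystallization by 50%.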

[3] = Binding affinity to synthetic hematin by spectrophotometry
In short: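 Monomeric hematin solution: hematin in 0.1 M NaOH with DMSO and 0.02 M sodium phosphate buffer (pH 6.0), made up with water. Drug and hematin were mixed at 10 molar ratios. Complex stoichiometry and dissociation constant Kd were determined by spectrophotometric methods.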

KB = experiment: Cytotoxicity against human KB cells after 72 hrs by MTS assay; type: cell-based
In short: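 KB cells were grown in D-MEM with 10% fetal calf serum, penicillin, streptomycin and fungizone, under 5% CO2. They were seeded at 650 cells/well and dosed 24 h later with compounds in DMSO, from 0.5 nM upward; controls got DMSO (1% final). MTS was added for 3 h at 37 °C and absorbance read at 490 nm as % of control. IC50 came from separate duplicate experiments.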

[4] = Selectivity index, ratio of IC50 for human KB cells to IC50 for chloroquine-sensitive Plasmodium falciparum 3D7; type: toxicity, cell-based; details: read-out: Ratio IC50
In short: (§1)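 SI is the ratio of the KB-cell IC50 to the parasite [3H]hypoxanthine IC50 for the given strain. KB cells were grown in D-MEM with 10% FCS and antibiotics under 5% CO2 and plated at 650 cells/well. After 24 h they were treated with compounds in DMSO (0.5 nM to 10 µM; 1% DMSO final) for 72 h. MTS was then added for 3 h at 37 °C and A490 was read against controls. IC50 runs were done in separate duplicate.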

[5] = Selectivity index, ratio of IC50 for human KB cells to IC50 for chloroquine-resistant Plasmodium falciparum W2; type: toxicity, cell-based; details: read-out: Ratio IC50; in short: as §1
[6] = Selectivity index, ratio of IC50 for human KB cells to IC50 for chloroquine-resistant Plasmodium falciparum FCR3/Gambia; type: toxicity, cell-based; details: read-out: Ratio IC50; in short: as §1
[7] = Selectivity index, ratio of IC50 for human KB cells to IC50 for chloroquine-resistant Plasmodium falciparum Bre1; type: toxicity, cell-based; details: read-out: Ratio IC50; in short: as §1
Plasmodium falciparum [8] = experiment: Antiplasmodial activity against chloroquine-sensitive Plasmodium falciparum 3D7 assessed as inhibition of [3H]hypoxanthine incorporation; type: functional, organism-based
Plasmodium falciparum [9] = experiment: Antiplasmodial activity against chloroquine-resistant Plasmodium falciparum W2 assessed as inhibition of [3H]hypoxanthine incorporation; type: functional, organism-based
Plasmodium falciparum [10] = experiment: Antiplasmodial activity against chloroquine-resistant Plasmodium falciparum FCR3/Gambia assessed as inhibition of [3H]hypoxanthine incorporation; type: functional, organism-based; details: FCR-3/Gambia
Plasmodium falciparum [11] = experiment: Antiplasmodial activity against chloroquine-resistant Plasmodium falciparum Bre1 assessed as inhibition of [3H]hypoxanthine incorporation; type: functional, organism-based

SMILES: COc1ccc2nc3cc(Cl)ccc3c(NCCCCCCN)c2c1
pKa [1]: 9.2
IC50 [2]: 400 µM
Kd [3]: 4.4 µM
IC50 (KB): 0.7 µM
selectivity ratio [4]: 5.4
selectivity ratio [5]: 3.9
selectivity ratio [6]: 3.5
selectivity ratio [7]: 4.1

SMILES: COc1ccc2nc3cc(Cl)ccc3c(NCCCCN)c2c1
pKa [1]: 9.1
IC50 (Plasmodium falciparum [8]): 0.067 µM
IC50 (Plasmodium falciparum [9]): 0.25 µM
IC50 (Plasmodium falciparum [10]): 0.25 µM
IC50 (Plasmodium falciparum [11]): 0.3 µM
IC50 [2]: 1000 µM
Kd [3]: 8.1 µM
IC50 (KB): 0.6 µM
selectivity ratio [4]: 8.9
selectivity ratio [5]: 2.4
selectivity ratio [6]: 2.4
selectivity ratio [7]: 2

SMILES: CCCCCCCNc1c2ccc(Cl)cc2nc2ccc(OC)cc12
pKa [1]: 7.5
IC50 (Plasmodium falciparum [8]): 18.1 µM
IC50 (Plasmodium falciparum [9]): 27.2 µM
IC50 (Plasmodium falciparum [10]): 14.6 µM
IC50 (Plasmodium falciparum [11]): 16.3 µM
IC50 [2]: 1500 µM
Kd [3]: 5.4 µM
IC50 (KB): 0.85 µM
selectivity ratio [4]: 0.04
selectivity ratio [5]: 0.02
selectivity ratio [6]: 0.06
selectivity ratio [7]: 0.05

SMILES: NCCC(=O)NCCC(=O)Nc1c2ccccc2nc2ccccc12
pKa [1]: 4.53
IC50 (Plasmodium falciparum [8]): 40.9 µM
IC50 (Plasmodium falciparum [9]): 20.9 µM
IC50 (Plasmodium falciparum [10]): 17.8 µM
IC50 (Plasmodium falciparum [11]): 21.6 µM
IC50 [2]: 1800 µM
Kd [3]: 4 µM
IC50 (KB): 60.1 µM
selectivity ratio [4]: 1.5
selectivity ratio [5]: 2.9
selectivity ratio [6]: 3.4
selectivity ratio [7]: 2.8

SMILES: NCCCCCCNc1c2ccccc2nc2ccccc12
pKa [1]: 9.86
IC50 (Plasmodium falciparum [8]): 1.13 µM
IC50 (Plasmodium falciparum [9]): 0.6 µM
IC50 (Plasmodium falciparum [10]): 0.36 µM
IC50 (Plasmodium falciparum [11]): 0.43 µM
IC50 [2]: 300 µM
Kd [3]: 4.6 µM
IC50 (KB): 0.79 µM
selectivity ratio [4]: 0.7
selectivity ratio [5]: 1.3
selectivity ratio [6]: 2.2
selectivity ratio [7]: 1.8

SMILES: COc1ccc2nc3cc(Cl)ccc3c(NCCN)c2c1
pKa [1]: 7.94
IC50 (Plasmodium falciparum [8]): 0.042 µM
IC50 (Plasmodium falciparum [9]): 0.25 µM
IC50 (Plasmodium falciparum [10]): 0.33 µM
IC50 (Plasmodium falciparum [11]): 0.28 µM
IC50 [2]: 4600 µM
Kd [3]: 4.2 µM
IC50 (KB): 2.07 µM
selectivity ratio [4]: 50
selectivity ratio [5]: 8
selectivity ratio [6]: 6
selectivity ratio [7]: 7

SMILES: NCCCCCCCC(=O)Nc1c2ccccc2nc2ccccc12
pKa [1]: 4.59
IC50 (Plasmodium falciparum [8]): 41.9 µM
IC50 (Plasmodium falciparum [9]): 50 µM
IC50 (Plasmodium falciparum [10]): 28.6 µM
IC50 (Plasmodium falciparum [11]): 26.7 µM
IC50 [2]: 1100 µM
IC50 (KB): 52.9 µM
selectivity ratio [4]: 1.3
selectivity ratio [5]: 1.1
selectivity ratio [6]: 1.8
selectivity ratio [7]: 2

SMILES: COc1ccc2nc3cc(Cl)ccc3c(NCCCCCCNc3c4ccc(Cl)cc4nc4ccc(OC)cc34)c2c1
pKa [1]: 8.23
IC50 (Plasmodium falciparum [8]): 3.39 µM
IC50 (Plasmodium falciparum [9]): 4.55 µM
IC50 (Plasmodium falciparum [10]): 1.01 µM
IC50 (Plasmodium falciparum [11]): 1.11 µM
IC50 [2]: 1300 µM
Kd [3]: 20 µM
IC50 (KB): 0.05 µM
selectivity ratio [5]: 0.01
selectivity ratio [6]: 0.05
selectivity ratio [7]: 0.045

IC50 [2]: 900 µM
Kd [3]: 5.4 µM
SMILES: CCN(CC)CCCC(C)Nc1ccnc2cc(Cl)ccc12 (stereo not drawn) [CHLOROQUINE]
IC50 (KB): 22.5 µM
